# How the values were obtained:
# [1] = target: T1, Lysine-specific demethylase 4C (Homo sapiens, UniProt Q9H3R0); experiment: Inhibition of N-terminal his-tagged human KDM4C expressed in Escherichia coli BL21(DE3) using trimethylated peptide substrate by RFMS assay
# T1 sequence (Q9H3R0 whole entry): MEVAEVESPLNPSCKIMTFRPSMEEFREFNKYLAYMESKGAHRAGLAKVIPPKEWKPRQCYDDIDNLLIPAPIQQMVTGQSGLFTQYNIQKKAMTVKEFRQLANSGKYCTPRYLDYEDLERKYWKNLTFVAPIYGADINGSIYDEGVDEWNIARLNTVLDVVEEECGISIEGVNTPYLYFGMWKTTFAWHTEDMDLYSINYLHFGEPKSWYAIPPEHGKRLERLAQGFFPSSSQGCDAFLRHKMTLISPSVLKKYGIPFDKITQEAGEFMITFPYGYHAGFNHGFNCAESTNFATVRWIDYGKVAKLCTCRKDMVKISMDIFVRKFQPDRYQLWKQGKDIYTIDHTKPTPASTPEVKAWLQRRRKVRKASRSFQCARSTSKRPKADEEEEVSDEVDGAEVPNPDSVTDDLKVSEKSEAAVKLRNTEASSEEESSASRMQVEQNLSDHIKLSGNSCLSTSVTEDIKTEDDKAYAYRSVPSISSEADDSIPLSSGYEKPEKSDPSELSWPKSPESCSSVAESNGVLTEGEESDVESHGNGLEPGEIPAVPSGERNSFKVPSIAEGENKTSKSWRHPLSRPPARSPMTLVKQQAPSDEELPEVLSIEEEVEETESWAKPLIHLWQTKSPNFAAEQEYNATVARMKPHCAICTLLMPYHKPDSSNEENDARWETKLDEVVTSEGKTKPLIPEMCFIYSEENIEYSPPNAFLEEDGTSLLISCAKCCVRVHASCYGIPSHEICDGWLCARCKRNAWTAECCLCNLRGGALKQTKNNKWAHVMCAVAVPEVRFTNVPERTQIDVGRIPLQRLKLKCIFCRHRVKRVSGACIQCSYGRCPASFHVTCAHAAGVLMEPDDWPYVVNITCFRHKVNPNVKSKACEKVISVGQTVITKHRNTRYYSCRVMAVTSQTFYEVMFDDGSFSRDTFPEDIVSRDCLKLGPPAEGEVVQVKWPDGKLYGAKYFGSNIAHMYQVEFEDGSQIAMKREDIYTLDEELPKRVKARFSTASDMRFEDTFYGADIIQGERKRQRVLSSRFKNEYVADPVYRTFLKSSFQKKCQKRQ
# [2] = Dissociation constant, pKa of the compound; assay type: physicochemical
# [3] = target: T1, Lysine-specific demethylase 4C; experiment: Inhibition of N-terminal his-tagged full-length human KDM4C transfected in U2OS cells assessed as inhibition of H3K9Me3 demethylation for 24 hrs; assay type: cell-based
# [4] = target: T2, Lysine-specific demethylase 4A (Homo sapiens, UniProt O75164); experiment: Inhibition of KDM4A (unknown origin) by RFMS assay
# T2 sequence (O75164 whole entry): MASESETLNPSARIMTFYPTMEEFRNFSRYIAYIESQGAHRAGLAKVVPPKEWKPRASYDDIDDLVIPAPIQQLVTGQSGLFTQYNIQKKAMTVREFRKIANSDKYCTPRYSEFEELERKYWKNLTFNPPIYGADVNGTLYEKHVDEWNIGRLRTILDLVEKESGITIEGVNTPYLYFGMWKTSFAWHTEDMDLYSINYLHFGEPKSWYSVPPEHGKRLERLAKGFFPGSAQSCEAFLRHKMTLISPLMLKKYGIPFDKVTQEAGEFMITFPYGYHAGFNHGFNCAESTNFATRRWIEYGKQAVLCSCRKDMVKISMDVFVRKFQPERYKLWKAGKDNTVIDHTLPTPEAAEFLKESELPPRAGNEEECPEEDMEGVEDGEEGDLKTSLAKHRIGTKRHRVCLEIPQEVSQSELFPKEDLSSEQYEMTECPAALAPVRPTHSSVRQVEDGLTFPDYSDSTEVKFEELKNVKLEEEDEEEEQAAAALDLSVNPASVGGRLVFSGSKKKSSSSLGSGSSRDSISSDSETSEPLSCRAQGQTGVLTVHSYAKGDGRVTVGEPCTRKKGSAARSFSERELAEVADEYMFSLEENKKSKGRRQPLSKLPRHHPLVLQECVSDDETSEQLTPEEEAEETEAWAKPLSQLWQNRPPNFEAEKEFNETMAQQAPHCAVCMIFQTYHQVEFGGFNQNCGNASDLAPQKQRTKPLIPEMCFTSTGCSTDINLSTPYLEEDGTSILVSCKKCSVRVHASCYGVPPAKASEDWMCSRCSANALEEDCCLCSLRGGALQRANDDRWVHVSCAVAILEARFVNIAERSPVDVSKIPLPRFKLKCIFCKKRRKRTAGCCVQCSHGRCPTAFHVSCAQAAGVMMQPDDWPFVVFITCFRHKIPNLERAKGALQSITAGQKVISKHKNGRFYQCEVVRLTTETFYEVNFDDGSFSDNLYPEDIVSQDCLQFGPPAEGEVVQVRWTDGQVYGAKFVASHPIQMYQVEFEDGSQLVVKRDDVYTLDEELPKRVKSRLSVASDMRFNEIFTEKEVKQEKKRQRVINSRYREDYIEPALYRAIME
# [5] = target: T3, Lysine-specific demethylase 4D (Homo sapiens, UniProt Q6B0I6); experiment: Inhibition of KDM4D (unknown origin) by RFMS assay
# T3 sequence (Q6B0I6 whole entry): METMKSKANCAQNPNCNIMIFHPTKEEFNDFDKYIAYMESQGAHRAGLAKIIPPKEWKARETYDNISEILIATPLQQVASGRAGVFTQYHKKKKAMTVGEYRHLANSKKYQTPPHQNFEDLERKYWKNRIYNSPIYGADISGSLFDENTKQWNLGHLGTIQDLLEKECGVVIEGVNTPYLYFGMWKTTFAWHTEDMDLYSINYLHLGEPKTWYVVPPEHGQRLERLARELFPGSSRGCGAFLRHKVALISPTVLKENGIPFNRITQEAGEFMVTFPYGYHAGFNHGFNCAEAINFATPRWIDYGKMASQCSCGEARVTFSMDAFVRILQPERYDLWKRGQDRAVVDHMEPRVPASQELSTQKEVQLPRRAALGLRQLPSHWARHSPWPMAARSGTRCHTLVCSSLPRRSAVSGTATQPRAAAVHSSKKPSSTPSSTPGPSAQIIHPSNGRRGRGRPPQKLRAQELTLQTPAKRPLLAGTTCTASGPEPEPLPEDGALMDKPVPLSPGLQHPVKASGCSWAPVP
# [6] = target: T4, Lysine-specific demethylase 4E (Homo sapiens, UniProt B2RXH2); experiment: Inhibition of KDM4E (unknown origin) by RFMS assay
# T4 sequence (B2RXH2 whole entry): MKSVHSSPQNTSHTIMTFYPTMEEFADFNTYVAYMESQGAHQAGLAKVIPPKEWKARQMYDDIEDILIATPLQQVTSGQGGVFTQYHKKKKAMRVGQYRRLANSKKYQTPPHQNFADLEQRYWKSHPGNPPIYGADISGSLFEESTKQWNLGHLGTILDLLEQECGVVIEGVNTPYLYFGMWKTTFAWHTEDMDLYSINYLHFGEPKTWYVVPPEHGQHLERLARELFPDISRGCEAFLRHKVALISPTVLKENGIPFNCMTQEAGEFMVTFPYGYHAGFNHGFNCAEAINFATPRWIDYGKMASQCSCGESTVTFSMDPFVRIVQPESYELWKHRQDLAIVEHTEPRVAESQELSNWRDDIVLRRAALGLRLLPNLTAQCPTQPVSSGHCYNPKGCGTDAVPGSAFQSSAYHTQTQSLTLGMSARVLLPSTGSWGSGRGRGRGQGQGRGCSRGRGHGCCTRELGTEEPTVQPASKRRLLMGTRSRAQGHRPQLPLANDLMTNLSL
# [7] = target: Lysine-specific demethylase 6B (Homo sapiens, UniProt O15054); experiment: Inhibition of KDM6B (unknown origin) by RFMS assay
# [8] = target: Prolyl hydroxylase EGLN3 (Homo sapiens, UniProt Q9H6Z9); experiment: Inhibition of full-length EGLN3 (unknown origin) expressed in Escherichia coli BL21(DE3) cells by HTRF assay
# [9] = target: T5, Lysine-specific demethylase 5C (Homo sapiens, UniProt P41229); experiment: Inhibition of KDM5C catalytic domain (1 -764 aa) (unknown origin) expressed in Sf9 cells using H3K4Me3 peptide as substrate by RFMS assay
# [10] = target: T5, Lysine-specific demethylase 5C; experiment: Inhibition of human KDM5C transfected in U2OS cells assessed as inhibition of […] demethylation for 24 hrs; assay type: cell-based; settings: read-out: IC50
# How it was run: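 High-content cell imaging assay in U2OS cells overexpressing KDM5C, the same cell type as the KDM4C cellular mechanistic assay. Cellular potency reported as pIC50.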
# [11] = physchem; settings: buffer, pH 7.4
# [12] = target: T1, Lysine-specific demethylase 4C; experiment: Inhibition of N-terminal HALO-tagged full-length human KDM4C transfected in U2OS cells assessed as inhibition of H3K9Me3 demethylation for 24 hrs
# T5 sequence (P41229 whole entry, the tested form may be a part): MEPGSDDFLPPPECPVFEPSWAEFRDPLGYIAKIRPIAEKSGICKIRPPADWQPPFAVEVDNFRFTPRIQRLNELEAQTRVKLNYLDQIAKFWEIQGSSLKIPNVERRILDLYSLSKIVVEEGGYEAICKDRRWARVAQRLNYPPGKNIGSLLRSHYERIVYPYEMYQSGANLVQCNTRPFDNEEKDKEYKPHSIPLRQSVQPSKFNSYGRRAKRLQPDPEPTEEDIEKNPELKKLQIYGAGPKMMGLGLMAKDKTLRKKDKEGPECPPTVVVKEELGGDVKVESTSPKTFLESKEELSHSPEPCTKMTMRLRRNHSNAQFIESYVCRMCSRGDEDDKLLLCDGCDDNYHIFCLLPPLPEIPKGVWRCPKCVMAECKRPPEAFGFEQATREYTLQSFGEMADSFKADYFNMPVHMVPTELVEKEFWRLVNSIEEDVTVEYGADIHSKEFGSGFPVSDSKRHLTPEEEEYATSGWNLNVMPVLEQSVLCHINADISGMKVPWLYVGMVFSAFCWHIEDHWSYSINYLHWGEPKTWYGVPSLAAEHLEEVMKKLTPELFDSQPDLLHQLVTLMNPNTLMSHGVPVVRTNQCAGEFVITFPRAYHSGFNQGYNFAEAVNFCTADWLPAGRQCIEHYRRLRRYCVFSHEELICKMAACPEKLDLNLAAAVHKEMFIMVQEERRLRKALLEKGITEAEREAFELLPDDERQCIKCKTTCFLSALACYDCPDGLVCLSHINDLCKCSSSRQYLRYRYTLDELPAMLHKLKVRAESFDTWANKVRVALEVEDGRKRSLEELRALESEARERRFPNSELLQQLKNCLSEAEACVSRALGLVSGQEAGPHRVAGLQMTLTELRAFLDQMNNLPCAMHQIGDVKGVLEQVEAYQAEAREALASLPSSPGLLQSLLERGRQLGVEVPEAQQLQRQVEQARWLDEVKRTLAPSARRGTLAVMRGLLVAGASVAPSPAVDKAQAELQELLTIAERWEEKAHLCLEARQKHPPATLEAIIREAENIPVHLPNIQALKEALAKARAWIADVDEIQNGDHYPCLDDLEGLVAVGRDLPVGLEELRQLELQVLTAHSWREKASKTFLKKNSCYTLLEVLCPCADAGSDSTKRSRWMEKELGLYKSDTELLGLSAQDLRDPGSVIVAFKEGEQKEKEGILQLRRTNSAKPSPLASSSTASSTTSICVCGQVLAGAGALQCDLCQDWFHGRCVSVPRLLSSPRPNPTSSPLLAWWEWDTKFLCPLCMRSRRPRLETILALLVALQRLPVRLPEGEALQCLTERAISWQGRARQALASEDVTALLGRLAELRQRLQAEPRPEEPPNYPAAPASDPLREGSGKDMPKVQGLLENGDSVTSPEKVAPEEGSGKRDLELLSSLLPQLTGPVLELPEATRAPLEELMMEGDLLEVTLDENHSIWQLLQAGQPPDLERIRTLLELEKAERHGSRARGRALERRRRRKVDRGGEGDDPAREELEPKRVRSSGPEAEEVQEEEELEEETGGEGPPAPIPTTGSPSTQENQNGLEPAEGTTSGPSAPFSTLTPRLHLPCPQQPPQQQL
# Chain of Lysine-specific demethylase 6B (O15054 whole entry): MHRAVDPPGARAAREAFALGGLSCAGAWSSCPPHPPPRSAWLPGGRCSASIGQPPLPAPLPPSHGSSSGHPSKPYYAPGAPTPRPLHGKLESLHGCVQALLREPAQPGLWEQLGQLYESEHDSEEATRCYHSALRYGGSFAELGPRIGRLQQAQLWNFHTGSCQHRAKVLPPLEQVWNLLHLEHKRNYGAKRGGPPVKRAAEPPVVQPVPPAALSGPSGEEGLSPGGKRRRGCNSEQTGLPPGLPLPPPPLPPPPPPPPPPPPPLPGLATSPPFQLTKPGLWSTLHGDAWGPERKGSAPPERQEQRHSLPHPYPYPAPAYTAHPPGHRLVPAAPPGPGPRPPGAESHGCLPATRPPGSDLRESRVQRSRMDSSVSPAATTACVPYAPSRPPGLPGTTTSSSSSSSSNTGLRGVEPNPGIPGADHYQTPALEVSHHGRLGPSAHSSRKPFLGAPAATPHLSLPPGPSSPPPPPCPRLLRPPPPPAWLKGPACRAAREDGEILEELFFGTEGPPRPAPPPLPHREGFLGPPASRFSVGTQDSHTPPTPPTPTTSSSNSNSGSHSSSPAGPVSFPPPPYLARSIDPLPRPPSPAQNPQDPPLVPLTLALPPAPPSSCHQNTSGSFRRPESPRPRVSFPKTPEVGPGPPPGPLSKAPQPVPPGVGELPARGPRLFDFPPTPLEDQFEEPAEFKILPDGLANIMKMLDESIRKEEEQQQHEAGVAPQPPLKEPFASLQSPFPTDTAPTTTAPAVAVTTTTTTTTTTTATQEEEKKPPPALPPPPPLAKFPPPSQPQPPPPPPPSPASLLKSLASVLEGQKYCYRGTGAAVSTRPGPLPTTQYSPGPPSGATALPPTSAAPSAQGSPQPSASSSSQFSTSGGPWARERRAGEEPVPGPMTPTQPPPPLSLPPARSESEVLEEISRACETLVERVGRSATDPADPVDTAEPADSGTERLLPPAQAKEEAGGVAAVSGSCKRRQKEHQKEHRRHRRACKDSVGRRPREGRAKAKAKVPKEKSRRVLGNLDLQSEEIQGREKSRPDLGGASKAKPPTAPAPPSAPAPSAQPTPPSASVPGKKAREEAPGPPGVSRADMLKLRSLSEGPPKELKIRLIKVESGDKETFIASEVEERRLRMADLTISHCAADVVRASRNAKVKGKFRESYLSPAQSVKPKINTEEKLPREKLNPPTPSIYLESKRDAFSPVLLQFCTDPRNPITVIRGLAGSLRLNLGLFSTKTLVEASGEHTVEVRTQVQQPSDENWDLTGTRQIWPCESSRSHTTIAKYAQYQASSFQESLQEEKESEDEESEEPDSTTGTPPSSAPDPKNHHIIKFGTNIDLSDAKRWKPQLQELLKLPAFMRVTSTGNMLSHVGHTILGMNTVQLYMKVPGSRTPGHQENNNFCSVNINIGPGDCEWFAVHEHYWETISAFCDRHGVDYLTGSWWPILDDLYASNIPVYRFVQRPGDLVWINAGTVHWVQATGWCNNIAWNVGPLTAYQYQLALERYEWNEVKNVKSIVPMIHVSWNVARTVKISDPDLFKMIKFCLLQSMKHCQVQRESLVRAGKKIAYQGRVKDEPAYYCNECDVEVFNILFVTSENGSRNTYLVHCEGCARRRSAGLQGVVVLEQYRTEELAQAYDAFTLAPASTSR
# Chain of Prolyl hydroxylase EGLN3 (Q9H6Z9 whole entry, the tested form may be a part): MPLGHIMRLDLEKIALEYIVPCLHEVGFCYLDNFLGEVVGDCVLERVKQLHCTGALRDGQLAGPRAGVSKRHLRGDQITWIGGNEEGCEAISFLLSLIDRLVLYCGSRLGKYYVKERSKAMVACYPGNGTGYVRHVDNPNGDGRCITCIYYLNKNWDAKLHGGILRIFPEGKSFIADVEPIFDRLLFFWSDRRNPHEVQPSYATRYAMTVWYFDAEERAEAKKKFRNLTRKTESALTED
Structure (SMILES),IC50 [1] [µM],pKa [2],IC50 [3] [µM],IC50 [4] [µM],IC50 [5] [µM],IC50 [6] [µM],IC50 [7] [µM],IC50 [8] [µM],IC50 [9] [µM],IC50 [10] [µM],logD [11],IC50 [12] [µM]
CCNc1nc2cnccc2c(=O)[nH]1,3.16,8.6,–,–,–,–,–,–,–,–,–,–
CCCc1nc2cnccc2c(=O)[nH]1,12.6,8.8,–,–,–,–,–,–,–,–,–,–
CCOc1nc2cnccc2c(=O)[nH]1,1,7.5,63.1,–,–,–,–,–,–,–,–,–
CCSc1nc2cnccc2c(=O)[nH]1,0.794,6.8,> 100,–,–,–,–,–,–,–,–,–
O=c1[nH]c(Oc2cnn(CC3CCCCC3)c2)nc2cnccc12,0.631,–,5.01,0.631,0.398,0.501,> 100,> 100,0.0794,2.5,2.9,2

# — ChEMBL document CHEMBL3769320, “Cell Penetrant Inhibitors of the KDM4 and KDM5 Families of Histone Lysine Demethylases. 2. Pyrido[3,4-d]pyrimidin-4(3H)-one Derivatives” (J Med Chem, 2016)
